Laboratory results published in ChEMBL document CHEMBL4052591, “Evaluation of Jatrophane Esters from Euphorbia spp. as Modulators of Candida albicans Multidrug Transporters” (2017).
Active and inactive are the calls of the source. The rule behind the calls is not given here.

Tests used:
Candida albicans [1] = experiment: Inhibition of Candida albicans CDR1 transporter expressed in Saccharomyces cerevisiae AD cells assessed as nile red accumulation at 70 uM after 30 mins by flow cytometric analysis relative to control; assay type: cell-based
Outline: (§1)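 S. cerevisiae AD strains overexpressing CaCdr1p (AD-CDR1) or CaMdr1p (AD-MDR1) were grown at 30 °C from OD600 0.1 to 0.25. They were resuspended as a 5% suspension in YEPD:water 1:2. Nile Red (7 μM final) was given ± inhibitor (70 μM) for 30 min at 30 °C. Accumulation was read by flow cytometry on 10 000 cells. Means ± SD, three independent experiments.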

Candida albicans [2] = experiment: Inhibition of Candida albicans MDR1 transporter expressed in Saccharomyces cerevisiae AD cells assessed as nile red dye accumulation at 70 uM after 30 mins by flow cytometric analysis relative to control; assay type: cell-based; outline: as §1

| Compound | inhibition (Candida albicans [1]) | inhibition (Candida albicans [2]) |
| --- | --- | --- |
| C=C1[C@@H](OC(C)=O)[C@H]2[C@@H](OC(C)=O)[C@](C)(O)C[C@]2(OC(C)=O)C(=O)[C@H](C)/C=C/C(C)(C)C(=O)[C@H](OC(=O)c2ccccc2)[C@H]1OC(C)=O | inactive | inactive |
| C=C1[C@@H](OC(C)=O)[C@H]2[C@@H](OC(=O)c3ccccc3)[C@@H](C)C[C@]2(O)[C@H](O)[C@H](C)/C=C/C(C)(C)C(=O)[C@H](OC(C)=O)[C@H]1OC(C)=O | inactive | inactive |
| C=C1[C@@H](OC(C)=O)[C@H]2[C@@H](OC(C)=O)[C@](C)(OC(C)=O)C[C@]2(OC(C)=O)C(=O)[C@H](C)/C=C/C(C)(C)C(=O)[C@H](OC(C)=O)[C@H]1OC(C)=O | inactive | inactive |
| C=C1[C@@H](OC(=O)C(C)C)[C@H]2[C@@H](OC(=O)C(C)C)[C@](C)(OC(C)=O)C[C@]2(O)C(=O)[C@@H](C)/C=C/C(C)(C)[C@H](OC(C)=O)[C@H](OC(C)=O)[C@H]1OC(=O)c1ccccc1 | inactive | inactive |
| CC(=O)O[C@H]1[C@@H](OC(C)=O)C(C)(C)/C=C/[C@@](C)(O)C(=O)[C@@]2(OC(C)=O)C[C@@](C)(OC(C)=O)[C@H](OC(C)=O)[C@@H]2[C@H]2OC(=O)CC[C@@]2(OC(C)=O)[C@@H]1OC(=O)C(C)C | inactive | inactive |
| C=C1[C@@H](OC(=O)C(C)C)[C@H]2[C@@H](O)[C@](C)(OC(C)=O)C[C@]2(O)C(=O)[C@@H](C)/C=C/C(C)(C)[C@H](OC(C)=O)[C@H](OC(C)=O)[C@H]1OC(=O)c1ccccc1 | inactive | inactive |
| C=C1[C@@H](OC(C)=O)[C@H]2[C@@H](OC(C)=O)[C@](C)(OC(C)=O)C[C@]2(OC(C)=O)C(=O)[C@H](C)/C=C/C(C)(C)C(=O)[C@H](OC(=O)/C(C)=C/C)[C@H]1OC(C)=O | inactive | inactive |
| C=C1[C@@H](OC(=O)C(C)C)[C@H]2[C@@H](OC(C)=O)[C@](C)(OC(=O)c3cccnc3)C[C@]2(O)C(=O)[C@@H](C)/C=C/C(C)(C)[C@H](OC(=O)c2cccnc2)[C@H](OC(C)=O)[C@H]1OC(=O)c1ccccc1 | inactive | inactive |
| C=C1[C@@H](OC(=O)C(C)C)[C@H]2[C@@H](OC(C)=O)[C@](C)(O)C[C@]2(O)C(=O)[C@@H](C)/C=C/C(C)(C)[C@H](OC(C)=O)[C@H](OC(C)=O)[C@H]1OC(=O)c1ccccc1 | inactive | inactive |
| C=C1[C@@H](OC(C)=O)[C@H]2[C@@H](OC(C)=O)[C@](C)(O)C[C@]2(OC(C)=O)C(=O)[C@H](C)/C=C/C(C)(C)C(=O)[C@H](OC(=O)C(C)C)[C@H]1OC(C)=O | inactive | inactive |
| CC(=O)O[C@H]1[C@@H](OC(C)=O)C(C)(C)/C=C/[C@@](C)(O)C(=O)[C@@]2(O)C[C@@](C)(OC(C)=O)[C@H](OC(C)=O)[C@@H]2[C@H]2OC(=O)CC[C@@]2(OC(=O)C(C)C)[C@@H]1OC(=O)C(C)C | inactive | inactive |
| C=C1[C@@H](OC(=O)C(C)C)[C@H]2[C@@H](OC(C)=O)[C@](C)(OC(C)=O)C[C@]2(O)C(=O)[C@@H](C)/C=C/C(C)(C)[C@H](OC(C)=O)[C@H](OC(C)=O)[C@H]1OC(=O)c1ccccc1 | inactive | inactive |
| C=C1[C@@H](OC(C)=O)[C@H]2[C@@H](OC(=O)c3ccccc3)[C@@H](C)C[C@]2(O)[C@H](O)[C@H](C)/C=C/C(C)(C)C(=O)[C@H](O)[C@H]1OC(C)=O | inactive | inactive |
| C=C1[C@@H](OC(=O)c2ccccc2)[C@H]2[C@@H](O)[C@](C)(OC(C)=O)C[C@]2(O)C(=O)[C@@H](C)/C=C/C(C)(C)[C@H](OC(C)=O)[C@H](O)[C@H]1OC(=O)c1ccccc1 | inactive | inactive |
| C=C1[C@@H](OC(C)=O)[C@H]2[C@@H](OC(C)=O)[C@](C)(OC(=O)c3cccnc3)C[C@]2(O)C(=O)[C@@H](C)/C=C/C(C)(C)[C@H](OC(=O)c2cccnc2)[C@H](OC(C)=O)[C@H]1OC(=O)c1ccccc1 | inactive | inactive |
| C=C1[C@@H](OC(=O)C(C)C)[C@H]2[C@@H](OC(=O)c3ccccc3)[C@](C)(OC(C)=O)C[C@]2(O)C(=O)[C@@H](C)/C=C/C(C)(C)[C@H](OC(C)=O)[C@H](OC(C)=O)[C@H]1OC(=O)C(C)C | inactive | inactive |
| C=C1[C@@H](OC(=O)c2ccccc2)[C@H]2[C@@H](O)[C@](C)(OC(C)=O)C[C@]2(O)C(=O)[C@@H](C)/C=C/C(C)(C)[C@H](OC(C)=O)[C@H](OC(C)=O)[C@H]1OC(=O)c1ccccc1 | inactive | inactive |
| C=C1[C@@H](OC(C)=O)[C@H]2[C@@H](OC(C)=O)[C@](C)(OC(=O)c3cccnc3)C[C@]2(OC(C)=O)C(=O)[C@@H](C)/C=C/C(C)(C)[C@H](OC(=O)c2cccnc2)[C@H](OC(C)=O)[C@H]1OC(=O)c1ccccc1 | inactive | inactive |
| C=C1[C@@H](OC(=O)c2ccccc2)[C@H]2[C@@H](OC(C)=O)[C@](C)(O)C[C@]2(O)C(=O)[C@@H](C)/C=C/C(C)(C)[C@H](OC(C)=O)[C@H](OC(C)=O)[C@H]1OC(=O)c1cccnc1 | inactive | inactive |
| C=C1[C@@H](OC(C)=O)[C@H]2[C@@H](OC(C)=O)[C@](C)(OC(C)=O)C[C@]2(OC(C)=O)C(=O)[C@H](C)/C=C/C(C)(C)C(=O)[C@H](OC(=O)c2ccccc2)[C@H]1OC(C)=O | inactive | inactive |
| C=C1CCC2[C@@H](/C=C(\C)C(=O)[C@@]3(OC(C)=O)C[C@H](C)[C@H](OC(C)=O)[C@@H]3[C@H]1OC(C)=O)C2(C)C (single isomer, unassigned) | inactive | inactive |
| C=C1[C@@H](OC(C)=O)[C@H]2[C@@H](OC(C)=O)[C@](C)(O)C[C@]2(OC(C)=O)C(=O)[C@H](C)/C=C/C(C)(C)C(=O)[C@H](OC(=O)/C(C)=C/C)[C@H]1OC(C)=O | inactive | inactive |
| CC(=O)O[C@H]1[C@@H](OC(C)=O)C(C)(C)/C=C/[C@H](C)C(=O)[C@@]2(OC(C)=O)C[C@@](C)(OC(C)=O)[C@H](O)[C@@H]2[C@H]2OC(=O)CC[C@@]2(OC(C)=O)[C@@H]1OC(=O)C(C)C | inactive | inactive |
| C=C1[C@@H](OC(C)=O)[C@H]2[C@@H](OC(C)=O)[C@](C)(OC(=O)c3cccnc3)C[C@]2(OC(C)=O)C(=O)[C@@H](C)/C=C/C(C)(C)[C@H](OC(=O)c2cccnc2)[C@H](OC(C)=O)[C@H]1OC(=O)C(C)C | inactive | inactive |
| C=C1[C@@H](OC(=O)C(C)C)[C@H]2[C@@H](OC(C)=O)[C@@H](C)C[C@]2(O)C(=O)[C@@H](C)/C=C/C(C)(C)[C@H](OC(C)=O)[C@H](OC(C)=O)[C@H]1OC(=O)c1ccccc1 | inactive | inactive |
| C=C1[C@@H](OC(C)=O)[C@H]2[C@@H](OC(=O)c3ccccc3)[C@@H](C)C[C@]2(O)[C@H](OC(C)=O)[C@H](C)/C=C/[C@@](C)(CO)C(=O)[C@H](O)[C@H]1OC(C)=O | inactive | inactive |
